Results: ChEMBL document CHEMBL1122218, “Phosphonate analogues of pyridoxal phosphate with shortened side chains” (J Med Chem, 1983)
Where “and” joins values, the source holds several entries; their conditions need not be identical. Identical values can stand only once.

Assay: Apparent acid dissociation constant (pK) was determined
Assay type: ADME
Settings: for pKa: read-out: pK
In short: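 Analogue bound to apo-aspartate aminotransferase (complex formed at pH 8.3) was titrated toward lower pH by adding 2 M acetate buffer, pH 5.4. Absorption spectra were followed for the shift of the bound-coenzyme band to 420 nm, and the pK was estimated from the pH dependence of that spectral change.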

Row | pK | SMILES | pKa
1 | 4.07 and 6.76 and 9.2 | Cc1ncc(CP(=O)(O)O)c(C=O)c1O | –
2 | 3.62 and 6.1 and 8.33 | Cc1ncc(COP(=O)(O)O)c(C=O)c1O [PYRIDOXAL PHOSPHATE ANHYDROUS] | –
3 | 3.91 and 8.21 | CCOP(=O)(O)Cc1cnc(C)c(O)c1C=O | –

Second part, the molecule before the results:

Row | SMILES | pK | pKa
4 | Cc1cnc(C)c(O)c1C=O | 8.05 | 4.15
5 | CCOP(=O)(Cc1cnc(C)c(O)c1CO)OCC | 8.59 | 4.53
6 | CCOP(=O)(Cc1cnc(C)c(O)c1C=O)OCC | 3.03 and 7 | –
